Format in all cases: functional, Artery
Common to all, as to conditions: route oral

Experiment [1] has as its system Rattus norvegicus. In words: Percentage fall in systolic blood pressure after 4 hr at 1.25 mg/kg given perorally. The essentials:
(§1)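 Male Okamoto-Aoki spontaneously hypertensive rats, trained, in groups of four matched for mean systolic pressure; five treated groups and one vehicle control run concurrently. Oral dosing in water (solution or suspension, 0.1 mL/10 g) on two consecutive mornings. On day 2, rats were restrained at 30.0 ± 1.0 °C and tail-cuff systolic pressure recorded at 1–4 h; percent fall versus control, 1-tail t test, p ≤ 0.05.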

Experiment [2] deals with Rattus norvegicus. In words: Percentage fall in systolic blood pressure after 1 hr at 0.31 mg/kg given perorally. Summed up: as §1
In experiment [3] the test system is Rattus norvegicus. The experiment is described as follows: Percentage fall in systolic blood pressure after 1 hr at 1.25 mg/kg given perorally. The essentials: as §1
Experiment [4] has as its system Rattus norvegicus. The experiment is described as follows: Percentage fall in systolic blood pressure after 3 hr at 0.31 mg/kg given perorally. The essentials:
as §1

The test system of experiment [5] is Rattus norvegicus. In words: Percentage fall in systolic blood pressure after 3 hr at 1.25 mg/kg given perorally. The essentials: as §1
Experiment [6] deals with Rattus norvegicus. The experiment is described as follows: Percentage fall in systolic blood pressure after 4 hr at 0.31 mg/kg given perorally. Summed up:
as §1

The test system of experiment [7] is Rattus norvegicus. The experiment is described as follows: Percentage fall in systolic blood pressure after 2 hr at 1.25 mg/kg given perorally. The essentials: as §1
Experiment [8] has as its system Rattus norvegicus. The experiment is described as follows: Percentage fall in systolic blood pressure after 2 hr at 0.31 mg/kg given perorally. Summed up: as §1

Experimental findings from ChEMBL document CHEMBL1122233, “Antihypertensive 9-substituted 1-oxa-4,9-diazaspiro[5.5]undecan-3-ones” (J Med Chem, 1983) are described below.

For the compound `COc1cc2nc(N3CCN(C(=O)c4ccco4)CC3)nc(N)c2cc1OC` [PRAZOSIN], the “Decrease in SBP” value in experiment [1] came out at 31%; in experiment [2], 19%; in experiment [3], 26%; in experiment [4], 21%; in experiment [5], 36%; in experiment [6], 26%. In addition, the “Decrease in SBP” value in experiment [7] is 46%; in experiment [8], 31%.
